# Active and inactive are the calls of the source. No cut-off for these calls is given here.
# What was measured:
# [1] = biological target: T1, Glucocorticoid receptor (Canis lupus familiaris, UniProt A0A8C0QLS2); test: Antagonist activity at GR in dog PBMC assessed as reduction in dexamethasone-induced FKBP5 gene expression incubated for 6 hrs by RT-qPCR method; assay type: cell-based
# T1 sequence (A0A8C0QLS2 whole entry): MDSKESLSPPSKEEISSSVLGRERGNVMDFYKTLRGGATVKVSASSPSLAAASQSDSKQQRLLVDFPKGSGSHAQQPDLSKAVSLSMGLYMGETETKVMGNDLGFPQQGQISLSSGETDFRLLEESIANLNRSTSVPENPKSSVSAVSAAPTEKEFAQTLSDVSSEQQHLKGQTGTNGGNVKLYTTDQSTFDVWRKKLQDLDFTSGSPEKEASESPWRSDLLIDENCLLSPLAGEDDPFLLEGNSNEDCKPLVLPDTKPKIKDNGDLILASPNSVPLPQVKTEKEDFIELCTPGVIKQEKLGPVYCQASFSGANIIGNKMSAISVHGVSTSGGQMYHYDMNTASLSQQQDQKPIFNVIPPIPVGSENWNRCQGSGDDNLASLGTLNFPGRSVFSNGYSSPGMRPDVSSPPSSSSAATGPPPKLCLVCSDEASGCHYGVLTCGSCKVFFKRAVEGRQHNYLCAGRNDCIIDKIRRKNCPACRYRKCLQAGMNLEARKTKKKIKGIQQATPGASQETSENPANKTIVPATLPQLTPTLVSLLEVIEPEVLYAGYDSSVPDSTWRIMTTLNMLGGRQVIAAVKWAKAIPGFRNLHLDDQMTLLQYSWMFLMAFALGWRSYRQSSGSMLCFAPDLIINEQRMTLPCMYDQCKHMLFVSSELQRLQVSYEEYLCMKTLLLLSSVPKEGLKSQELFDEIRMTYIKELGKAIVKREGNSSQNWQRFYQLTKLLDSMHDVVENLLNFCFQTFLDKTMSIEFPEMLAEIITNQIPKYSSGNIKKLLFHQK
# [2] = system: OVCAR-5; test: Potentiation of gemcitabine-induced antitumor activity against human OVCAR5 cells xenografted in chronic cortisol treated nude mouse assessed as reduction in tumor volume at 75 mg/kg, po BID dosed via gavage co-treated with gencitabine at 100 mg/kg dosed every 3 days for 4 doses; assay type: functional, organism-based
# Procedure, shortened: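 Cortisol given in drinking water at 100 mg/L before tumor implantation and throughout the study. Mice bearing established OVCAR5 xenografts, n = 10 per group. Gemcitabine 100 mg/kg and carboplatin 60 mg/kg given every 3 days for 4 doses. Antagonist given at 75 mg/kg twice daily by oral gavage for the whole study. Tumor volume tracked, mean ± SEM, with significance assessed on day 21.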
# [3] = biological target: T2, Progesterone receptor (Homo sapiens, UniProt P06401); test: Agonist activity at human PR expressed in CHO-K1 cells incubated for 20 hrs by luciferase reporter gene assay; assay type: cell-based; conditions: cho-k1, 20 h
# T2 sequence (P06401 whole entry): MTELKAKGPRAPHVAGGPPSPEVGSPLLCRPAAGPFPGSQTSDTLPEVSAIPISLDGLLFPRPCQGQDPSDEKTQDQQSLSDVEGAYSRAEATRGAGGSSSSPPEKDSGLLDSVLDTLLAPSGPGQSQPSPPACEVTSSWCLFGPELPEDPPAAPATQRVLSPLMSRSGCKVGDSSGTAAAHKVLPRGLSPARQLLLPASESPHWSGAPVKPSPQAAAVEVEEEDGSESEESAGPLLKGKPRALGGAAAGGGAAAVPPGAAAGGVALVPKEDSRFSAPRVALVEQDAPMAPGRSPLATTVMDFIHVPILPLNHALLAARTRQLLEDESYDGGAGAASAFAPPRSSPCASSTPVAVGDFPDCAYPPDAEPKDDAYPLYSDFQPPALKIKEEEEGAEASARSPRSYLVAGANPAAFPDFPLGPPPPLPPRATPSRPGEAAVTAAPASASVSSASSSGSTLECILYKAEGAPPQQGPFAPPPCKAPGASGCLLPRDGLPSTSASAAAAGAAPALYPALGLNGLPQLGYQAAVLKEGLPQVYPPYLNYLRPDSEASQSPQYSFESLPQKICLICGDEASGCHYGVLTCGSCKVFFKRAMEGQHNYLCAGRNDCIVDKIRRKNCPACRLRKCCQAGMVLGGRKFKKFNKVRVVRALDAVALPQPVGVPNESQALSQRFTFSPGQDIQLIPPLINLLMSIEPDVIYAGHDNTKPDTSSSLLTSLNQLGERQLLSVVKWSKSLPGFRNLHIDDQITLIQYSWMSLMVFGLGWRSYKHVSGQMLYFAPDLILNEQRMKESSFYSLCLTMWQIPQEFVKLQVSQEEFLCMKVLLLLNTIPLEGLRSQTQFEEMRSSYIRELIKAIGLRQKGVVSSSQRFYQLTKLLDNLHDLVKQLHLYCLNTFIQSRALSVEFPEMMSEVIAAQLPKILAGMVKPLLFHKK
# [4] = Antagonist activity at GR in monkey PBMC assessed as reduction in dexamethasone-induced GILZ gene expression incubated for 6 hrs by RT-qPCR method; assay type: cell-based; conditions: Macaca mulatta
# [5] = AUC in mini pig at 10 mg/kg, po; assay type: ADME, organism-based, Sus scrofa; conditions: in vivo
# [6] = biological target: T3, Glucocorticoid receptor (Rattus norvegicus, UniProt P06536); test: Antagonist activity at GR in rat PBMC assessed as reduction in dexamethasone-induced FKBP5 gene expression incubated for 24 hrs by RT-qPCR method; assay type: cell-based
# T3 sequence (P06536 whole entry): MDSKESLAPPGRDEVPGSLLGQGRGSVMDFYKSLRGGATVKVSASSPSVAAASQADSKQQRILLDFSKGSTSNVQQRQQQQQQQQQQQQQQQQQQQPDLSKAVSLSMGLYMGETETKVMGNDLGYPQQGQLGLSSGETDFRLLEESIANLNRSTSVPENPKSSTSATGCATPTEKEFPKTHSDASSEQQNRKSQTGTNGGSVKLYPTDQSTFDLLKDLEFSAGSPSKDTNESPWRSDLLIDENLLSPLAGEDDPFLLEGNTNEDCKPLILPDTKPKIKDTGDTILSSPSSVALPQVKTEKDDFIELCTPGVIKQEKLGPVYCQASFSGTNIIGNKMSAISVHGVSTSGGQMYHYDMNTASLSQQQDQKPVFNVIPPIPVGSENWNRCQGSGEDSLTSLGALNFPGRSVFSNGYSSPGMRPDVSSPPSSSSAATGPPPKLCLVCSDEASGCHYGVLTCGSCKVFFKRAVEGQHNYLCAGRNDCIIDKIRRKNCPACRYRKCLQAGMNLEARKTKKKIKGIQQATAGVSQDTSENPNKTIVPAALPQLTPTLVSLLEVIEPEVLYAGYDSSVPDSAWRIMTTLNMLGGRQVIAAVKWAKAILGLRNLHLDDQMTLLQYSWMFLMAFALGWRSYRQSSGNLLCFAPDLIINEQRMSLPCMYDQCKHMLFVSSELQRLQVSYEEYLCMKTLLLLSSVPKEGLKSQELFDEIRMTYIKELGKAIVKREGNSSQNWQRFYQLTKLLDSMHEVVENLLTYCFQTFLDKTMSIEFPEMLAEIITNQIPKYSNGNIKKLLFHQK
compound,measurement,setting,value
CC(C)N(C)c1ccc([C@H]2C[C@@]3(C)[C@@H](CC[C@@]3(O)C#CC(C)(C)C)[C@@H]3CCC4=CC(=O)CC[C@@H]4[C@H]32)cc1,IC50,[1],24.5 nM
same,Activity,[2],Active
same,Activity,[3],Not Active
same,IC50,[4],14.9 nM
same,AUC,[5],1720 ng·h/mL
same,IC50,[6],45.6 nM

# — ChEMBL document CHEMBL4145686, “Discovery of a Potent and Selective Steroidal Glucocorticoid Receptor Antagonist (ORIC-101)” (J Med Chem, 2018)
